Source: PubChem BioAssay (The Scripps Research Institute Molecular Screening Center)
LEDGF integ inh: blockers of LEDGF/p75-dependent integrase strand transfer – biochemical, TR-FRET, high throughput, primary screen; TR-FRET IN-LEDGF/p75 DNA integration, Eu/Cy5; inhibition, % at 3.7 µM; 370,000 tested, 0.64% active; AID 743269, 2014;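 active = inhibition above the screen-wide mean plus 3 SD, cut at about 13% in these data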;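 note: signal is the Cy5 over europium emission ratio at 671 and 618 nm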
RBBP9 inhibitor: human RBBP9 inhibitors, primary screen, biochemical, fluorescence polarization, FP-Rh probe, HTS; inhibition, % at 7.94 µM; Serine hydrolase RBBP9 (Homo sapiens), O75884; recombinant RBBP9; AID 1515, 2009; 220,000 tested, 0.2% active;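 active = inhibition above the campaign mean of all tested compounds plus 3 SD, cut at about 14% in these data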
Target sequence (O75884 whole entry, looked up): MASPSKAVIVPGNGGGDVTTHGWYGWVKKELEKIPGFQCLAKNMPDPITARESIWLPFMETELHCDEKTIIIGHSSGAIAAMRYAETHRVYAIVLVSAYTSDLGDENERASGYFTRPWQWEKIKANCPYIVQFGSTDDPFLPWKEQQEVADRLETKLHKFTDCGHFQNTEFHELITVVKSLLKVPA
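System: RBBP9 protein / Buffer or medium: Tris/NaCl buffer pH 8.0 with 0.1% Pluronic / Probe or stimulus: Serine-hydrolase probe FP-Rh, 375 nM pre-mixing / Dosing: 7.94 µM single dose, 0.794% DMSO / Times: enzyme-compound preincubation 30 min, then probe labeling 45 min, 25 °C / Technique: fluorescence polarization (mP), excitation 525 nm, emission 598 nm / Replication: singlicate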
PRMT1 FP inh: PRMT1 methyltransferase inhibitors, primary screen, biochemical, fluorescence polarization; Protein arginine N-methyltransferase 1 (Homo sapiens), Q99873; AID 652257, 2013; inhibition, % at 2.79 µM; recombinant PRMT1, activity-based probe fluorescence polarization; 370,000 tested, 1.3% active;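 active = inhibition above about 21% made by adding two undisclosed values, limit read from the data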
Target sequence (Q99873 whole entry, looked up): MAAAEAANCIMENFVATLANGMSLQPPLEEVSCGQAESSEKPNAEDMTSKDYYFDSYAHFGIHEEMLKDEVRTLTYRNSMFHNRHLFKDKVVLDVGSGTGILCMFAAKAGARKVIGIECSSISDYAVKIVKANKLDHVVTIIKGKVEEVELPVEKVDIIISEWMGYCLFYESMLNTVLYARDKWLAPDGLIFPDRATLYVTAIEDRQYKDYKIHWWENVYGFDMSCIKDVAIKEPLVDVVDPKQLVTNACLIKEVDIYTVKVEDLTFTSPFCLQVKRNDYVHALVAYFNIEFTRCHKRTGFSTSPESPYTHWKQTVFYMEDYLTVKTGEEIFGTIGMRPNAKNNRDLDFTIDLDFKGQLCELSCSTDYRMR
UHRF1 binding: UHRF1 methylated DNA binding inhibitors, primary screen, counter-screen for MBD2 inhibitor project, biochemical, TR-FRET, human UHRF1, single concentration; 370,000 tested, 0.75% active; UHRF1 binding to methylated oligo; E3 ubiquitin-protein ligase UHRF1 (Homo sapiens), Q96T88; AID 687016, 2013; inhibition, % at 4.4 µM; in the data active = inhibition above about 21%;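 note: UHRF1 SRA domain binding a hemimethylated CpG hairpin DNA probe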
MBD2 inh: inhibitors of MBD2 binding to methylated DNA, primary screen, biochemical, TR-FRET, DNA-binding domain, human | Methyl-CpG-binding domain protein 2 (Homo sapiens), Q9UBB5 | MBD2 binding to methylated oligonucleotide | inhibition, % at 4.4 µM | 370,000 tested, 0.31% active | AID 686964, 2013; in the data active = inhibition above about 13%
ABHD5-PLIN5 inh: ABHD5-PLIN5 interaction inhibitors, primary screen, cell lysate, split luciferase complementation, luminescence. Perilipin-5 (Homo sapiens) + 1-acylglycerol-3-phosphate O-acyltransferase ABHD5 (Homo …. Split G. princeps luciferase complementation, 4 h. inhibition, % at 4 µM. 360,000 tested, 0.78% active;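 active = inhibition above the mean inhibition across every tested compound plus 3 SD, cut at about 22% in these data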
IN multimer up: HIV-1 IN multimer formation enhancers, counter-screen for LEDGF/p75 integration inhibitor project, biochemical, TR-FRET | shares compounds with LEDGF integ inh | TR-FRET HIV-1 integrase multimerization | activation, % at 7.7 µM | 2,000 tested, 17% active | AID 1053131, 2014; in the data active = activation above about 8.9%
TRFRET interf: TR-FRET optical interference artefacts, confirmation, artefact control for LEDGF/p75-dependent integration inhibitor project, biochemical, HIV-1 IN multimerization. AID 1053135, 2014. shares compounds with LEDGF integ inh. TR-FRET optical interference counterscreen. inhibition, % at 7.7 µM. 2,000 tested, under 10 active;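 active = inhibition above the mean over all tested compounds plus 3 SD, which no compound reached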
IN-LEDGF confirm: inhibitors of HIV-1 IN-LEDGF/p75 DNA integration, confirmation, biochemical, TR-FRET | shares compounds with LEDGF integ inh | TR-FRET LEDGF/p75-dependent HIV-1 integration | inhibition, % at 3.7 µM | 2,000 tested, 36% active | AID 1053136, 2014; in the data active = inhibition above about 14%
Each line names hits and unclear results; the compound was inactive in the other large screens (follow-up assays come after a bar, where shown). Sampled rows, rich in hits. Any-hit rate of the full collection: about 3.1%.

CCCC[C@@H]1C(=O)N2N=C(c3ccccc3)c3ccccc3[C@H]2N2N=C(c3ccccc3)c3ccccc3[C@@H]12	none (no result: RBBP9 inhibitor, ABHD5-PLIN5 inh)
Nc1ccc(O)c2c1C(=O)c1ccccc1C2=O	none
COc1ccc(C(=O)C2(C(=O)NCc3ccccc3)CC(c3ccccn3)=NO2)cc1 (stereo not drawn)	none (no result: RBBP9 inhibitor, ABHD5-PLIN5 inh)
CCOc1ccc(N(CC(=O)Nc2ccc3c(c2)OCCO3)S(=O)(=O)c2c(C)noc2C)cc1	none
Cc1ccc(NC(=O)CSc2ccc3nnc(CCNC(=O)c4ccccc4)n3n2)c(C)c1	LEDGF integ inh 43.4 | IN multimer up inactive | TRFRET interf inactive | IN-LEDGF confirm inactive
CCCn1c2ccccc2c2nnc(SCCN3CCOCC3)nc21	LEDGF integ inh 19.9, PRMT1 FP inh 23.9 (no result: RBBP9 inhibitor) | IN multimer up inactive | TRFRET interf inactive | IN-LEDGF confirm inactive
Nc1cc(=O)[nH]c(SCC(=O)NC2CCCCCCC2)n1	LEDGF integ inh 70 (no result: RBBP9 inhibitor) | IN multimer up inactive | TRFRET interf inactive | IN-LEDGF confirm 14
COC(=O)C1=C(C)N(Cc2cccc(C(F)(F)F)c2)C(=NCc2ccccc2C(F)(F)F)NC1c1ccc(Cl)cc1 (stereo not drawn)	none (no result: RBBP9 inhibitor, ABHD5-PLIN5 inh)
COc1ccc(C[C@@H]2CN3C(=NC[C@@H]3C)N2C[C@H](C)NC(=O)CCC2CCCCC2)cc1	LEDGF integ inh 52 | IN multimer up inactive | TRFRET interf inactive | IN-LEDGF confirm inactive
COc1ccc(Cn2c(NC(=O)c3ccccc3)nc(Cc3ccccc3)c2Cc2ccccc2)cc1	LEDGF integ inh 14 (no result: RBBP9 inhibitor, ABHD5-PLIN5 inh) | IN multimer up inactive | TRFRET interf inactive | IN-LEDGF confirm 14
O=C(CSC1=NCCN1)NC1CCCCCC1	none
COC(=O)[C@@]12C[C@@H](CC(=O)N3CCN(C(=O)c4ccco4)CC3)C(=O)N(Cc3cccc4ccccc34)C1=CCC(C)(C)C2	LEDGF integ inh 21.5 (no result: RBBP9 inhibitor) | IN multimer up inactive | TRFRET interf inactive | IN-LEDGF confirm inactive
S=c1[nH]nc(-c2ccncc2)n1/N=C/C=C/c1ccco1	LEDGF integ inh 18 | IN multimer up inactive | TRFRET interf inactive | IN-LEDGF confirm 33
COc1cc2c(cc1OC)C(C1(O)CCCCC1)NCC2 (stereo not drawn)	LEDGF integ inh 14 | IN multimer up inactive | TRFRET interf inactive | IN-LEDGF confirm inactive
Cc1ccc([C@H](C)NC(=O)C2=C(N)N(S(=O)(=O)c3ccc(C)cc3)C(C(=O)c3ccccc3)C2c2ccccc2Cl)cc1 (stereo partly drawn)	none (no result: RBBP9 inhibitor, ABHD5-PLIN5 inh)
O=C1c2cccc3cccc(c23)C(=O)N1CCN1CCN(C(=S)Nc2ccc(Cl)cc2)CC1	none
CN(CCO)c1cccc2c1S(=O)(=O)N(Cc1cn(Cc3cccc(F)c3)nn1)Cc1ccccc1O2	none (no result: RBBP9 inhibitor, ABHD5-PLIN5 inh)
CCN1C(=O)N[C@H]2C[C@@H](c3ccccc3)[C@@H](C)[C@@H](C(=O)N3CCCC3)C[C@H]21	none (no result: RBBP9 inhibitor, ABHD5-PLIN5 inh)
COc1ccc(N=C2NC(=O)/C(=C/c3ccco3)S2)cc1	none
CN(C)c1cc(Cl)c2nonc2c1N	LEDGF integ inh 26.3 | IN multimer up inactive | TRFRET interf inactive | IN-LEDGF confirm inactive
CN(C)CCCNc1cc(O)c2ncccc2c1	LEDGF integ inh 30 (no result: RBBP9 inhibitor) | IN multimer up inactive | TRFRET interf inactive | IN-LEDGF confirm 40
C=CCN(CC#Cc1ccccc1)Cc1ccc2c(c1)OCO2	none (no result: RBBP9 inhibitor, ABHD5-PLIN5 inh)
CC(/C=N/n1c(-c2ccccc2)n[nH]c1=S)=C\c1ccco1	LEDGF integ inh 16 | IN multimer up inactive | TRFRET interf inactive | IN-LEDGF confirm inactive
CC(C1=CCCCC1)c1cnn(C)c1 (stereo not drawn)	none (no result: RBBP9 inhibitor, ABHD5-PLIN5 inh)
COC1=C(N)C(=O)c2nc(C)ccc2C1=O	LEDGF integ inh 20 (no result: RBBP9 inhibitor) | IN multimer up inactive | TRFRET interf inactive | IN-LEDGF confirm 44
NC(=O)c1ccc(NC(=O)COC(=O)CC2CC3CCC2C3)cc1 (stereo not drawn)	none (no result: RBBP9 inhibitor)
CCN(CC)C(=O)[C@H]1C[C@H](CC(=O)NCc2ccco2)C(=O)N2CCc3c([nH]c4cc(-c5ccco5)ccc34)[C@]12C	LEDGF integ inh 17 (no result: RBBP9 inhibitor) | IN multimer up inactive | TRFRET interf inactive | IN-LEDGF confirm inactive
CC1CN(C(=O)c2nn(C)cc2[N+](=O)[O-])CC(C)O1 (stereo not drawn)	LEDGF integ inh 42 | IN multimer up inactive | TRFRET interf inactive | IN-LEDGF confirm inactive
O=C(NN=Cc1ccccc1C(F)(F)F)c1cc(-c2ccc(Cl)cc2)n[nH]1	none (no result: RBBP9 inhibitor, ABHD5-PLIN5 inh)
Fc1ccc(CNc2ncccn2)cc1	LEDGF integ inh 13.8 (no result: RBBP9 inhibitor) | IN multimer up inactive | TRFRET interf inactive | IN-LEDGF confirm inactive
O=C(NCc1ccco1)c1cccs1	none
Nc1cc(N)cc(C(=O)c2ccccc2)c1	LEDGF integ inh 21 (no result: RBBP9 inhibitor) | IN multimer up inactive | TRFRET interf inactive | IN-LEDGF confirm inactive
CSc1ccccc1NC(=O)CN(C)C(=O)Cc1c[nH]c2ccccc12	none (no result: RBBP9 inhibitor)
O=C(CCCCCN1C(=O)C2C3C=CC(C3)C2C1=O)Nc1ccc2ncccc2c1 (stereo not drawn)	LEDGF integ inh 22.1 (no result: RBBP9 inhibitor, ABHD5-PLIN5 inh) | IN multimer up inactive | TRFRET interf inactive | IN-LEDGF confirm inactive
CCOC(=O)c1c(/N=C/c2ccc(C)cc2O)sc2c1CCC2	none
O=C(Nc1c(-c2ccc3c(c2)OCO3)[nH][nH]c1=O)c1cccc(C(F)(F)F)c1	LEDGF integ inh 20 (no result: RBBP9 inhibitor) | IN multimer up inactive | TRFRET interf inactive | IN-LEDGF confirm inactive
C/C(=N\NC(=O)c1cc(O)ccc1O)c1cccc(NC(=O)c2ccc(Cl)cc2)c1	LEDGF integ inh 41 (no result: RBBP9 inhibitor) | IN multimer up 19 | TRFRET interf inactive | IN-LEDGF confirm 16
CN(C)c1cccc(/C=C2\CC3(OC(=O)c4ccco4)CCCN2C3)c1 (stereo not drawn)	none (no result: RBBP9 inhibitor, ABHD5-PLIN5 inh)
Cn1cc(/C=N/NC(=O)c2cc3cc(Br)ccc3o2)c2ccccc21	none
